Experimental data: ChEMBL document CHEMBL1141897, “Pyrrolidinedione derivatives as antibacterial agents with a novel mode of action” (Bioorg Med Chem Lett, 2005)
In brackets after ≈: the same amount, converted by molar mass.

Columns and labels:
Type in all cases: functional
Staphylococcus aureus [1] = test: Inhibitory concentration of the compound against Staphylococcus aureus was determined
Escherichia coli [2] = test: Minimum inhibitory concentration of the compound againstEscherichia coli Neumann strainwas determined
Summary of the method: (§1)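 Whole-cell MIC panel of the Gram-positive S. aureus 133 and S. pneumoniae G9A, plus two E. coli strains: Neumann (wild type) and HN818 (efflux pump deletion strain).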

Staphylococcus aureus [3] = test: Minimum inhibitory concentration of the compound against Staphylococcus aureus 133 strain was determined; summary of the method: as §1
Escherichia coli [4] = test: Minimum inhibitory concentration of the compound againstEscherichia coli HN818 strain was determined; summary of the method: as §1
Escherichia coli [5] = test: Inhibitory concentration of the compound against Escherichia coli was determined
Streptococcus pneumoniae = test: Minimum inhibitory concentration against Streptococcus pneumoniae G9A strain was determined

Row | SMILES | IC50 (Staphylococcus aureus [1]) [nM] | MIC (Escherichia coli [2]) [µg/mL] | MIC (Staphylococcus aureus [3]) [µg/mL] | MIC (Escherichia coli [4]) [µg/mL] | IC50 (Escherichia coli [5]) [nM] | MIC (Streptococcus pneumoniae) [µg/mL]
1 | C/C=C/C=C/C(=O)N[C@@H](CC(=O)N[C@H](C(=O)[C@@H]1C(=O)N(NC)C(=O)[C@H]1C)C(C)C)c1ccccc1 | 105 | > 64 | 4 (≈ 8.29 µM) | 8 (≈ 16.6 µM) | 14 | 16 (≈ 33.2 µM)
2 | C/C=C/C=C/C(=O)N[C@@H](CC(=O)N[C@H](C(=O)[C@@H]1C(=O)N(C)C(=O)[C@H]1C)C(C)C)c1ccccc1 | 211 | > 64 | 16 (≈ 34.2 µM) | 16 (≈ 34.2 µM) | 25 | > 64
3 | CC(C)[C@H](NC(=O)C[C@H](NC(=O)/C=C/c1ccccc1)c1ccccc1)C(=O)[C@@H]1C(=O)NC(=O)[C@H]1C | 75 | 32 (≈ 65.4 µM) | 8 (≈ 16.3 µM) | 2 (≈ 4.09 µM) | 9 | 32 (≈ 65.4 µM)
4 | C/C=C/C=C/C(=O)N[C@@H](CC(=O)N[C@H](C(=O)C1C(=O)NC(=O)CC1C)C(C)C)c1ccccc1 (stereo not given in full) | > 1000 | > 64 | > 64 | > 64 | > 300 | > 64
5 | C/C=C/C=C/C(=O)N[C@@H](CC(=O)N[C@H](C(=O)[C@@H]1C(=O)N(N(C)C)C(=O)[C@H]1C)C(C)C)c1ccccc1 | 238 | > 64 | 4 (≈ 8.05 µM) | 4 (≈ 8.05 µM) | 33 | 16 (≈ 32.2 µM)
6 | C/C=C/C=C/C(=O)N[C@@H](CC(=O)N[C@H](C(=O)[C@@H]1C(=O)N(C)C(=O)[C@H]1CC)C(C)C)c1ccccc1 | > 1000 | > 64 | > 64 | > 64 | > 200 | > 64
7 | CC(C)[C@H](NC(=O)C[C@H](NC(=O)/C=C/c1ccc(Cl)c(Cl)c1)c1ccccc1)C(=O)[C@@H]1C(=O)NC(=O)[C@H]1C | 288 | 8 (≈ 14.3 µM) | 2 (≈ 3.58 µM) | 1 (≈ 1.79 µM) | 7 | 32 (≈ 57.3 µM)
8 | COc1cccc(/C=C/C(=O)N[C@@H](CC(=O)N[C@H](C(=O)[C@@H]2C(=O)NC(=O)[C@H]2C)C(C)C)c2ccccc2)c1 | 43 | 32 (≈ 61.6 µM) | 4 (≈ 7.7 µM) | 2 (≈ 3.85 µM) | 4 | 16 (≈ 30.8 µM)
9 | C/C=C/C=C/C(=O)N[C@@H](CC(=O)N[C@H](C(=O)[C@@H]1C(=O)N(CCOC)C(=O)[C@H]1C)C(C)C)c1ccccc1 | 1300 | > 64 | 64 (≈ 125 µM) | > 64 | 150 | 64 (≈ 125 µM)
10 | CC(C)[C@H](NC(=O)C[C@H](NC(=O)/C=C/c1c[nH]cn1)c1ccccc1)C(=O)[C@@H]1C(=O)NC(=O)[C@H]1C | 151 | > 64 | > 64 | 64 (≈ 133 µM) | 6 | > 64
11 | C/C=C/C=C/C(=O)N[C@@H](CC(=O)N[C@H](C(=O)[C@@H]1C(=O)N(OCC)C(=O)[C@H]1C)C(C)C)c1ccccc1 | 123 | > 64 | 8 (≈ 16.1 µM) | 64 (≈ 129 µM) | 100 | 32 (≈ 64.3 µM)
12 | CC(C)[C@H](NC(=O)C[C@H](NC(=O)/C=C/c1ccc(-c2ccccc2)cc1)c1ccccc1)C(=O)[C@@H]1C(=O)NC(=O)[C@H]1C | 540 | > 64 | 2 (≈ 3.54 µM) | > 64 | 37 | 16 (≈ 28.3 µM)
13 | C/C=C/C=C/C(=O)N[C@@H](CC(=O)N[C@H](C(=O)[C@@H]1C(=O)N(C2CC2)C(=O)[C@H]1C)C(C)C)c1ccccc1 | 2560 | > 64 | > 64 | > 64 | 60 | > 64
14 | C/C=C/C=C/C(=O)N[C@@H](CC(=O)N[C@H](C(=O)[C@@H]1C(=O)NC(=O)[C@H]1C)C(C)C)c1ccccc1 | 96 | 32 (≈ 70.6 µM) | 8 (≈ 17.6 µM) | 4 (≈ 8.82 µM) | 6 | 32 (≈ 70.6 µM)
15 | C/C=C/C=C/C(=O)N[C@@H](CC(=O)N[C@H](C(=O)C1CC(C)C(=O)NC1=O)C(C)C)c1ccccc1 (stereo not given in full) | > 1000 | > 64 | > 64 | > 64 | 295 | > 64
16 | C/C=C/C=C/C(=O)N[C@@H](CC(=O)N[C@H](C(=O)[C@H]1CC(=O)N(C)C1=O)C(C)C)c1ccccc1 | > 1000 | > 64 | > 64 | > 64 | > 200 | > 64
17 | CC(C)[C@H](NC(=O)C[C@H](NC(=O)/C=C/C(=O)O)c1ccccc1)C(=O)[C@@H]1C(=O)NC(=O)[C@H]1C | 317 | > 64 | > 64 | > 64 | 2 | > 64
18 | C/C=C/C=C/C(=O)N[C@@H](CC(=O)N[C@H](C(=O)C1CCC(=O)NC1=O)C(C)C)c1ccccc1 (stereo not given in full) | > 1000 | > 64 | > 64 | > 64 | > 300 | > 64
19 | C/C=C/C=C/C(=O)N[C@@H](CC(=O)N[C@H](C(=O)[C@@H]1C(=O)NC(=O)C1(C)C)C(C)C)c1ccccc1 | 900 | > 64 | > 64 | > 64 | 54 | > 64
20 | C/C=C/C=C/C=C/C(=O)N[C@@H](CC(=O)N[C@H](C(=O)[C@@H]1C(=O)NC(=O)[C@H]1C)C(C)C)c1ccccc1 | 305 | > 64 | 8 (≈ 16.7 µM) | 32 (≈ 66.7 µM) | 13 | 8 (≈ 16.7 µM)
